Consider three compounds from ChEMBL document CHEMBL4402517, “Rational modification of Mannich base-type derivatives as novel antichagasic compounds: Synthesis, in vitro and in vivo evaluation” (Bioorg Med Chem, 2019).

A value given as a limit tells only on which side of the number the result lay.

A short description of series [1]: Genotoxicity in Salmonella typhimurium TA1535 harboring pSK1002 assessed as survival at 0.004 mg/ml in absence of Sprague-Dawley rat liver S9 fraction metabolic activation by SOS/umu assay relative to control. In kind it is toxicity. The settings on record: salmonella enterica subsp. enterica serovar typhimurium, read-out: Survival. In short, it runs like this: (§1)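 Survival of S. typhimurium TA1535/pSK1002 exposed to a range of compound concentrations with or without S9 mix in 96-well format. Survival percentage measured as the cytotoxicity arm of the SOS/umu test. Concentrations with survival ≥80% are counted as non-cytotoxic.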

The nature of series [2]: Genotoxicity in Salmonella typhimurium TA1535 harboring pSK1002 assessed as survival at 0.002 mg/ml in absence of Sprague-Dawley rat liver S9 fraction metabolic activation by SOS/umu assay relative to control. The settings on record: salmonella enterica subsp. enterica serovar typhimurium, read-out: Survival. In kind it is toxicity. The gist of the method: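 Salmonella typhimurium TA1535/pSK1002 was exposed to compounds at several concentrations with or without S9 mix, and bacterial survival % was measured. β-galactosidase induction was measured colorimetrically with ONPG substrate. Genotoxicity was counted where IF ≥ 2 at ≥80% survival; runs were valid if positive controls reached IF ≥ 2.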

A short description of series [3]: Genotoxicity in Salmonella typhimurium TA1535 harboring pSK1002 assessed as survival at 0.25 mg/ml in presence of Sprague-Dawley rat liver S9 fraction metabolic activation by SOS/umu assay relative to control. In kind it is toxicity, subcellular. The settings on record: salmonella enterica subsp. enterica serovar typhimurium, read-out: Survival. The gist of the method:
as §1

Series [4] is described as follows: Genotoxicity in Salmonella typhimurium TA1535 harboring pSK1002 assessed as survival at 0.125 mg/ml in presence of Sprague-Dawley rat liver S9 fraction metabolic activation by SOS/umu assay relative to control. In kind it is toxicity, subcellular. The conditions noted are these: salmonella enterica subsp. enterica serovar typhimurium, read-out: Survival. In short, it runs like this:
as §1

Series [5] in a line: Genotoxicity in Salmonella typhimurium TA1535 harboring pSK1002 assessed as survival at 0.008 mg/ml in presence of Sprague-Dawley rat liver S9 fraction metabolic activation by SOS/umu assay relative to control. The conditions noted are these: salmonella enterica subsp. enterica serovar typhimurium, read-out: Survival. Type of series: toxicity, subcellular. The gist of the method: as §1

Series [6] in a line: Genotoxicity in Salmonella typhimurium TA1535 harboring pSK1002 assessed as umu gene induction at 1 mg/ml in absence of Sprague-Dawley rat liver S9 fraction metabolic activation by SOS/umu assay relative to control. Type of series: toxicity. The settings on record: salmonella enterica subsp. enterica serovar typhimurium, read-out: FC. The gist of the method:
(§2)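 umu induction in S. typhimurium TA1535/pSK1002, with or without S9 mix, in 96-well format. β-galactosidase read colorimetrically with ONPG substrate. Output given as relative units and induction factor (IF). The run is valid if positive controls reach IF ≥2. A compound counts as genotoxic at IF ≥2 at a concentration giving ≥80% bacterial survival.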

A short description of series [7]: Genotoxicity in Salmonella typhimurium TA1535 harboring pSK1002 assessed as umu gene induction at 0.5 mg/ml in absence of Sprague-Dawley rat liver S9 fraction metabolic activation by SOS/umu assay relative to control. Type of series: toxicity. The settings on record: salmonella enterica subsp. enterica serovar typhimurium, read-out: FC. In short, it runs like this:
as §2

Series [8] in a line: Genotoxicity in Salmonella typhimurium TA1535 harboring pSK1002 assessed as umu gene induction at 0.031 mg/ml in absence of Sprague-Dawley rat liver S9 fraction metabolic activation by SOS/umu assay relative to control. In kind it is toxicity. The conditions noted are these: salmonella enterica subsp. enterica serovar typhimurium, read-out: FC. In short, it runs like this:
as §2

Series [9] in a line: Genotoxicity in Salmonella typhimurium TA1535 harboring pSK1002 assessed as umu gene induction at 0.016 mg/ml in absence of Sprague-Dawley rat liver S9 fraction metabolic activation by SOS/umu assay relative to control. In kind it is toxicity. The conditions noted are these: salmonella enterica subsp. enterica serovar typhimurium, read-out: FC. The gist of the method: as §2

A short description of series [10]: Genotoxicity in Salmonella typhimurium TA1535 harboring pSK1002 assessed as umu gene induction at 0.004 mg/ml in absence of Sprague-Dawley rat liver S9 fraction metabolic activation by SOS/umu assay relative to control. In kind it is toxicity. The settings on record: salmonella enterica subsp. enterica serovar typhimurium, read-out: FC. The gist of the method:
as §2

Series [11] is described as follows: Genotoxicity in Salmonella typhimurium TA1535 harboring pSK1002 assessed as umu gene induction at 0.25 mg/ml in presence of Sprague-Dawley rat liver S9 fraction metabolic activation by SOS/umu assay relative to control. Type of series: toxicity, subcellular. The settings on record: salmonella enterica subsp. enterica serovar typhimurium, read-out: FC. The gist of the method: as §2

Series [12] is described as follows: Genotoxicity in Salmonella typhimurium TA1535 harboring pSK1002 assessed as umu gene induction at 0.125 mg/ml in presence of Sprague-Dawley rat liver S9 fraction metabolic activation by SOS/umu assay relative to control. In kind it is toxicity, subcellular. The settings on record: salmonella enterica subsp. enterica serovar typhimurium, read-out: FC. The gist of the method: as §2

Series [13] in a line: Genotoxicity in Salmonella typhimurium TA1535 harboring pSK1002 assessed as umu gene induction at 0.016 mg/ml in presence of Sprague-Dawley rat liver S9 fraction metabolic activation by SOS/umu assay relative to control. Type of series: toxicity, subcellular. The conditions noted are these: salmonella enterica subsp. enterica serovar typhimurium, read-out: FC. In short, it runs like this:
as §2

The nature of series [14]: Genotoxicity in Salmonella typhimurium TA1535 harboring pSK1002 assessed as umu gene induction at 0.031 mg/ml in presence of Sprague-Dawley rat liver S9 fraction metabolic activation by SOS/umu assay relative to control. Type of series: toxicity, subcellular. The settings on record: salmonella enterica subsp. enterica serovar typhimurium, read-out: FC. In short, it runs like this:
as §2

Series [15] can be described thus: Toxicity in BALB/c mouse infected with Trypanosoma cruzi MHOM/Pe/2011/Arequipa;DTU 5 bloodstream trypomastigote assessed as decrease in serum alkaline phosphatase level in acute phase at 20 mg/kg/day, po administered for 5 consecutive days starting from day 8 post infection and measured at day 14 post infection by biochemical analysis relative to control. In kind it is organism-based. Set-up: scale not given: the % may be the effect or the level left. The settings on record: in vivo. The gist of the method: (§3)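 Female BALB/c mice (10–12 weeks, 14–20 g; groups of three) were infected i.p. with 5 × 10^5 Arequipa bloodstream trypomastigotes. Dosing was oral at 20 mg/kg/day for 5 days, from day 8 pi (acute) or day 70 pi (chronic), as a 2 mg/ml suspension in 5% DMSO/0.5% HPMC; controls received vehicle. Cyclophosphamide 200 mg/kg i.p. was given at day 80 pi. Serum was collected 2 days post-treatment and at necropsy by cardiac puncture and compared with infected untreated controls.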

Series [16] can be described thus: Toxicity in BALB/c mouse infected with Trypanosoma cruzi MHOM/Pe/2011/Arequipa;DTU 5 bloodstream trypomastigote assessed as change in serum lactate dehydrogenase level in acute phase at 20 mg/kg/day, po administered for 5 consecutive days starting from day 8 post infection and measured on day 100 post infection by biochemical analysis relative to control. In kind it is organism-based. The conditions noted are these: in vivo. The gist of the method: as §3

Series [17] can be described thus: Toxicity in BALB/c mouse infected with Trypanosoma cruzi MHOM/Pe/2011/Arequipa;DTU 5 bloodstream trypomastigote assessed as decrease in serum uric acid level in chronic phase at 20 mg/kg/day, po administered for 5 consecutive days starting from day 70 post infection and measured at day 76 post infection relative to control. The conditions noted are these: in vivo. Set-up: scale not given: the % may be the effect or the level left. In kind it is organism-based. In short, it runs like this: as §3

Series [18] in a line: Toxicity in BALB/c mouse infected with Trypanosoma cruzi MHOM/Pe/2011/Arequipa;DTU 5 bloodstream trypomastigote assessed as decrease in serum uric acid level in chronic phase at 20 mg/kg/day, po administered for 5 consecutive days starting from day 70 post infection measured on day 100 post infection relative to control. In kind it is organism-based. Set-up: scale not given: the % may be the effect or the level left. The settings on record: in vivo. The gist of the method: as §3

Series [19] in a line: Toxicity in BALB/c mouse infected with Trypanosoma cruzi MHOM/Pe/2011/Arequipa;DTU 5 bloodstream trypomastigote assessed as increase in serum total bilirubin level in acute phase at 20 mg/kg/day, po administered for 5 consecutive days starting from day 8 post infection and measured at day 14 post infection by biochemical analysis relative to control. In kind it is organism-based. The conditions noted are these: in vivo. In short, it runs like this:
as §3

Another series relates to Trypanosoma cruzi. The experiment in a line: Trypanocidal activity against Trypanosoma cruzi trypomastigote form infected in African green monkey Vero cells assessed as ratio of infected cells at 25 uM measured after 72 hrs by Giemsa staining based assay relative to control. In kind it is functional. The gist of the method:
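Vero cells in RPMI with 10% heat-inactivated FBS, seeded at 1 × 10^4/well on coverslips for 24 h at 37 °C, 5% CO2. Infected with bloodstream trypomastigotes at MOI 10:1 for 24 h, then washed three times with PBS. Compounds added at 3.1–50 µM for 72 h. Infected cells counted after Giemsa staining. Triplicates, two separate determinations.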

As to `O=C(CCN1CCN(c2ccc(C(F)(F)F)cc2)CC1)c1ccc(O)cc1`, the viability at 0.004 mg/ml in [1] amounted to 127%. Also, the viability at 0.002 mg/ml in [2] came to 116%. Besides, the viability at 0.25 mg/ml in series [3] turned out to be 140%. Also, the viability at 0.125 mg/ml in [4] stood at 138%. The viability at 0.008 mg/ml in series [5] was determined as 104%. Moreover, in series [6], the fold induction at 1 mg/ml is 0.16. The fold induction at 0.5 mg/ml in series [7] turned out to be 0.43. The figures for the fold induction at 0.031 mg/ml in series [8] and in series [14] were 0.66 and 0.87, respectively. In addition, the fold induction at 0.016 mg/ml in [9] turned out to be 0.74; in [13] it was 0.79. Moreover, the fold induction at 0.004 mg/ml in [10] was found to be 0.69. The fold induction at 0.25 mg/ml in series [11] is 0.63. The fold induction at 0.125 mg/ml in [12] is 0.63. The Activity entry is on record as “<= 30%” in series [15]; greater than 10% in [16]; “<= 20%” in series [17]; “<= 10%” in series [18]; greater than 40% in series [19].

`O=C(CCN1CCN(c2ccc(Cl)cc2)CC1)c1ccc(O)cc1`: the Ratio with Trypanosoma cruzi was determined as 19%. Moreover, the viability at 0.004 mg/ml in series [1] was found to be 140%. For the same compound, in series [2], the viability at 0.002 mg/ml amounted to 109%. Also, the viability at 0.25 mg/ml in [3] was determined as 138%. Besides, in series [4], the viability at 0.125 mg/ml is 113%. Further, the viability at 0.008 mg/ml in [5] is 109%. The fold induction at 1 mg/ml in [6] stood at 0.12. Also, the fold induction at 0.5 mg/ml in [7] worked out at 0.26. The fold induction at 0.031 mg/ml turned out to be 0.7 in series [8] and 0.83 in series [14]. Further, the fold induction at 0.016 mg/ml in [9] turned out to be 0.66; in [13], 0.84. The fold induction at 0.004 mg/ml in series [10] is 0.68. In addition, in [11], the fold induction at 0.25 mg/ml stood at 0.63. For the same compound, the fold induction at 0.125 mg/ml in series [12] turned out to be 0.84. The Activity entry in series [15] is “<= 10%”; in [16] it was greater than 10%; in series [19], “<= 10%”.

Regarding `O=C(Cn1ccnc1[N+](=O)[O-])NCc1ccccc1` [BENZNIDAZOLE], the Ratio in the series on Trypanosoma cruzi is reported as 18%. Also, the Activity result in series [17] and in series [18] was “<= 30%” each time.
